Screens: PubChem, The Scripps Research Institute Molecular Screening Center
HCV core dimer: blocks dimerization of HCV core protein; TR-FRET GST/Flag-core106 dimerization, 1536-well; inhibition, % at 5 µM; 300,000 compounds, 0.33% hits; AID 1899;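 active = inhibition above the mean of all tested compounds plus 3 SD, set per screening campaign, cut at about 45% in these data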
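System: GST-tagged and Flag-tagged HCV core protein residues 1-106 / Input: core106 proteins, GST 13.5 nM and Flag 17 nM / Buffer or medium: KF-containing HEPES buffer, pH 7.45, DTT, CHAPS, BSA / Probe or stimulus: Eu-anti-GST and XL665-anti-Flag labelled anti-tag antibodies / Schedule: 4 h, 22.5 °C incubation / Technique: TR-FRET 671 and 617 nm emission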
DNA FID counter: displaces DNA intercalator in HCV helicase counter-screen; 290,000 compounds, 0.17% hits; AID 1845; DNA fluorescent intercalator displacement, fluorescence; inhibition, % at 7.9 µM; in the data active = inhibition above about 37%;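 note: higher means more ethidium bromide displaced from hairpin DNA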
VIM-2 inh: blocks Pseudomonas aeruginosa VIM-2 metallo-beta-lactamase; inhibition, % at 5.6 µM; 290,000 compounds, 0.89% hits; purified VIM-2, nitrocefin hydrolysis, epi-absorbance fluorescence;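 active = inhibition above the mean of all tested compounds plus 3 SD, cutoff set per screening run, cut at about 7.5% in these data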;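 note: red hydrolysis product quenches plate fluorescence so inhibitors raise well fluorescence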
IMP-1 inh-1: blocks Pseudomonas aeruginosa IMP-1 metallo-beta-lactamase. purified IMP-1, nitrocefin hydrolysis, epi-absorbance fluorescence. inhibition, % at 5.6 µM. 290,000 compounds, 0.45% hits. AID 1556;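 active = inhibition above the mean plus 3 SD of all compounds in the same screening run, cut at about 4.5% in these data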
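Test system: recombinant IMP-1 enzyme, purified / Medium: HEPES buffer pH 7.1 with ZnSO4 and Brij 35 / Doses: single dose, 5.6 µM / Times: 25 °C, 15 min preincubation, 25 min reaction / Detection: Epi-absorbance via hydrolysed-nitrocefin quenching of white-plate fluorescence, 480/530 nm, EDTA stop / Evaluation: percent inhibition from optical density relative to buffer-blank wells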
IMP-1 inh-2: selectivity counter-screen for VIM-2 inhibitors: IMP-1 metallo-beta-lactamase inhibitors; shares compounds with VIM-2 inh; purified IMP-1, nitrocefin hydrolysis, epi-absorbance fluorescence; inhibition, % at 5.6 µM; 1,300 tested, under 10 active; AID 1856; call rule not given here
VIM-2 FRET ctr: counter-screen for VIM-2 inhibitors: epi-absorbance artifacts via FRET; shares compounds with VIM-2 inh; purified VIM-2, CCF2 FRET substrate hydrolysis; inhibition, % at 5.6 µM; 1,300 compounds, 23% hits; AID 1857;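 active = inhibition above the mean of all tested compounds plus 3 SD, cut at about 19% in these data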
TEM-1 inh: TEM-1 inhibition, counter-screen for VIM-2 inhibitors. shares compounds with VIM-2 inh. Purified TEM-1, nitrocefin hydrolysis, epi-absorbance fluorescence. inhibition, % at 5.6 µM. 1,300 compounds, 3% hits. AID 1866;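 active = inhibition above that campaign's mean inhibition plus 3 SD, cut at about 0.46% in these data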
Target sequence (P62593 whole entry, looked up): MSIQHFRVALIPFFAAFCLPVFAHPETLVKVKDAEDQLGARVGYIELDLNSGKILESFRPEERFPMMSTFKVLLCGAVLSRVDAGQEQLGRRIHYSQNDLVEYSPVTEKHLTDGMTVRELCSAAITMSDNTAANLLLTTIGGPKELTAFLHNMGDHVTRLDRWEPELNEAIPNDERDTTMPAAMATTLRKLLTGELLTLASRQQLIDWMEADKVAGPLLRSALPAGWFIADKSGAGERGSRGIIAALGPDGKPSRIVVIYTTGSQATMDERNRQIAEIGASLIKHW
VIM-2 confirm 2: confirmation of P. aeruginosa VIM-2 metallo-beta-lactamase inhibitors | shares compounds with VIM-2 inh | purified VIM-2, nitrocefin hydrolysis, epi-absorbance | inhibition, % at 5.6 µM | 1,300 compounds, 96% hits | AID 2187;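 active = inhibition of the VIM-2 beta-lactamase enzyme above about 11% from the earlier first-round screen, limit read from the data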
A number is an active result; . = inactive; / = no result shown. Sampled rows, rich in hits. Any-hit rate of the full collection: about 1.6%.

SMILES	HCV core dimer	DNA FID counter	VIM-2 inh	IMP-1 inh-1	IMP-1 inh-2	VIM-2 FRET ctr	TEM-1 inh	VIM-2 confirm 2
COc1ccc(OC)c(Nc2nc(NCCCN(C)C)nc(N)c2[N+](=O)[O-])c1	.	40.7	18.8	.	.	.	.	29.2
Cc1ccc(CNC(=O)/C=C/c2c(Cl)cccc2Cl)cc1	.	.	.	.	/	/	/	/
CCOC(=O)C1CCN(c2nc(C)nc3c2oc2ccccc23)CC1	.	/	/	/	/	/	/	/
COc1cccc(-n2c(CNC(=O)OC(C)(C)C)n[nH]c2=S)c1	.	.	18.9	.	.	44.1	.	26.7
Cc1cc(=O)oc2cc(OCC(=O)NCc3ccncc3)ccc12	.	.	.	.	/	/	/	/
Cc1ccc(S(=O)(=O)NC(C)(C)CN2CCNCC2)cc1	.	.	.	.	/	/	/	/
CCn1nnnc1SCC(=O)Nc1ccc2c(c1)OCCO2	.	.	.	.	/	/	/	/
Nc1nnnn1CC(=O)N/N=C/c1cc([N+](=O)[O-])ccc1Cl	.	.	.	.	/	/	/	/
CCN1C(=O)/C(=C2\SC(N3CCOCC3)=NC2=O)c2ccccc21	/	.	15	.	.	.	.	24
CN1CC[C@]23c4ccccc4N[C@H]1[C@]21CCN(C)[C@H]3Nc2ccccc21	.	/	/	/	/	/	/	/
COCc1cc(C)nc(N2CCCCC2)c1C#N	.	.	.	.	/	/	/	/
COc1cc(-c2noc(C)c2C#Cc2nccn2C)cc(OC)c1OC	.	.	30	.	.	.	.	46
Cc1cc(Br)cc(Br)c1OCC(=O)NNC(=O)CCC(=O)NCc1ccccc1	/	.	.	.	/	/	/	/
COC(=O)c1c(NC(=O)c2ccccc2OC)sc(C(=O)N2CCOCC2)c1C	.	.	14.2	.	.	.	.	20.1
CCOc1ccc2nc(NCCNC(=S)NCCCN(C)C)c(C#N)cc2c1	.	41.7	13.1	.	.	.	.	18.4
O=C(COC(=O)c1cccs1)NCCC1=CCCCC1	.	.	.	.	/	/	/	/
O=C(CSc1nnc(NC(=O)c2ccccc2F)s1)NCC1CCCO1 (configuration not stated)	.	.	15	.	.	28	.	17
Cc1cccc(/C=C2/Sc3ccc(C(=O)NCCCN4CCOCC4)cc3NC2=O)c1	.	.	18	.	.	23	.	12
O=Cc1ccc2ccc3cccnc3c2n1	.	.	58.9	.	.	.	.	69.9
CCc1cc2c(CN3CCN(CC)CC3)cc(=O)oc2cc1O	.	.	20.6	.	.	.	.	25.4
Cc1ccc(NC(=O)C(C)S)cc1 (configuration not stated)	.	.	9.6	.	.	.	.	30
CCN(CC)C(=O)CSc1nnc2c3ccccc3n(C)c2n1	.	.	13.7	.	.	.	.	24.4
Cc1c(C)c2c(OCC(=O)NCc3ccncc3)cc3c(c2oc1=O)CCC(C)(C)O3	.	.	31	.	.	.	.	41
CCOC(=O)c1cnc2c(CC)cccc2c1NCCCN1CCOCC1	.	52	24	.	.	.	.	33
Cc1ccccc1-n1c(-c2ccco2)n[nH]c1=S	.	.	13.5	.	.	44.9	.	31.4
SMILES	HCV core dimer	DNA FID counter	VIM-2 inh	IMP-1 inh-1	IMP-1 inh-2	VIM-2 FRET ctr	TEM-1 inh	VIM-2 confirm 2
O=C(CSc1nnc(NC(=O)c2ccccc2[N+](=O)[O-])s1)NCC1CCCO1 (configuration not stated)	.	.	19	.	.	35	.	23
CCCc1cc(=O)oc2c(CN3CCCC3)c(O)c(Cl)cc12	.	.	.	.	/	/	/	/
S=c1[nH]nc(-c2cccs2)n1C1CCCCC1	.	.	42	.	.	63	.	47
Cc1c(C(=O)Nc2ccc(-n3cnnn3)cc2)oc2ccccc12	.	.	.	.	/	/	/	/
CCOc1ccc2[nH]c(=O)c(CN(Cc3nnnn3Cc3ccco3)C3CCCCC3)cc2c1	.	.	.	.	/	/	/	/
Cc1c(OCC(=O)NCc2ccncc2)ccc2c3c(c(=O)oc12)CCC3	.	.	50	.	.	.	.	57
Cc1cc(C)n(-c2cc(N3CCN(S(=O)(=O)c4ccc(C)c(C)c4)CC3)ccc2[N+](=O)[O-])n1	.	.	.	.	/	/	/	/
Cc1cc([N+](=O)[O-])c(C)cc1-c1ccc(/C=N/NC(=O)Cn2nnnc2N)o1	.	.	33.2	.	.	.	.	42.0
CC1(C)Cc2c(C#N)c(N)sc(=S)c2CO1	.	.	.	.	/	/	/	/
COC(=O)c1c(C)cc(C)n2c1nc1ccccc12	.	.	15	.	.	.	.	28
CCOC(=O)C1CCN(C(=O)CNC(=O)c2nn(-c3ccc(OC)c(OC)c3)c(=O)c3ccccc23)CC1	.	.	.	.	/	/	/	/
CC(C)N=C(N)N=C(N)Nc1ccc(Cl)cc1	.	/	/	/	/	/	/	/
O=C(OCc1cccs1)c1ccccc1NS(=O)(=O)c1ccc2c(c1)OCCO2	.	.	.	.	/	/	/	/
CCOC(=O)Cc1nnc(NC(=O)CSc2nnc3c4ccccc4n(C)c3n2)s1	.	.	16.9	.	.	.	.	37.6
S=c1[nH]nc(-c2ccc3ncccc3c2)n1-c1ccc2c(c1)OCCO2	.	.	27	.	.	52	.	33
CCN(CC)C(=O)CSc1nc2nc(C)cc(C)c2c(=O)[nH]1	.	.	.	.	/	/	/	/
CN1CCN(c2ccc(NC(=O)c3ccc4ccccc4c3)cc2)CC1	.	.	25.2	.	.	.	.	34.3
Cc1ccc(N(C(=O)CCC(=O)Nc2ccccn2)C(C(=O)NC(C)C)c2ccc(F)cc2)cc1 (configuration not stated)	.	.	.	.	/	/	/	/
CCOc1ccc(N2C(=O)C(Cl)=C(N3CCOCC3)C2=O)cc1	.	.	.	.	/	/	/	/
COc1ccc(C(=O)Nc2ccc(N3CCN(C)CC3)cc2)cc1OC	.	.	24.0	.	.	.	.	38.6
CCN1CCN(CC(O)COc2ccc(C)c(C)c2)CC1 (configuration not stated)	.	.	.	.	/	/	/	/
CCSc1nnc(NC(=O)CSc2nccn2-c2cccc(C)c2)s1	.	.	.	.	/	/	/	/
CCCCc1nc2cc(C(=O)NCc3nccn3CC)ccc2o1	.	.	.	.	/	/	/	/
COc1ccccc1-n1cc2c([N+](=O)[O-])cc([N+](=O)[O-])cc2n1	.	.	.	.	/	/	/	/
Cc1nc2ccccc2c2oc(C(=O)NCCCN3CCCC(C)C3)cc12 (configuration not stated)	.	.	18.4	.	.	.	.	29.4
Cc1cc(C)n(CCSCC(=O)O)n1	.	.	.	.	/	/	/	/
COc1ccc(-n2c(C(C)n3nc(C)c([N+](=O)[O-])c3C)n[nH]c2=S)cc1 (configuration not stated)	.	.	.	.	/	/	/	/
